Test [1] relates to Ileum. Briefly: Relaxant activity in potassium depolarized guinea pig ileum longitudinal smooth muscle assessed as inhibition of calcium-induced contraction. The class given is functional, tissue-based. The conditions noted are these: Cavia porcellus. Summed up:
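K⁺-depolarized (80 mM) guinea pig ileum longitudinal smooth muscle is used. Calcium-induced contraction is measured with cumulative compound addition.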

Test [2] relates to Ileum. Briefly: Relaxant activity in potassium depolarized guinea pig ileum longitudinal smooth muscle assessed as inhibition of calcium-induced contraction at 10^-4 M relative to control. The class given is functional, Cavia porcellus. Details: scale not given: the % may be the effect or the level left.
Test [3] can be described thus: Negative chronotropic activity in guinea pig right atrium assessed as decrease in atrial rate at 5x10'-5 M relative to control. The class given is functional, Cavia porcellus, Cardiac atrium. Also noted: scale not given: the % may be the effect or the level left.
A short description of test [4]: Negative chronotropic activity in guinea pig right atrium assessed as decrease in atrial rate. The following applies: Cavia porcellus, Cardiac atrium. The class given is functional, tissue-based. The essentials:
(§1)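 Isolated guinea pig atria are used, with left atria driven at 1 Hz. Compounds are added cumulatively. EC50 is derived from log concentration−response curves by Litchfield–Wilcoxon probit analysis, n = 6−7. EC50 is not calculated when the maximal effect is below 50%.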

The nature of test [5]: Negative inotropic activity in guinea pig left atrium assessed as decrease in developed tension at 10^-6 M relative to control. The class given is functional, Cavia porcellus, Cardiac atrium. Also noted: scale not given: the % may be the effect or the level left.
Test [6] concerns Aorta. As to the kind of experiment: Relaxant activity in potassium depolarized guinea pig aortic strips assessed as inhibition of calcium-induced contraction at 10^-4 M relative to control. Also noted: scale not given: the % may be the effect or the level left. The class given is functional, Cavia porcellus. The essentials:
(§2)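 Guinea pig aortic strips and ileum longitudinal smooth muscle are depolarized with 80 mM K⁺. The read-out is percent inhibition of calcium-induced contraction. Aorta is tested at 10⁻⁴ M and ileum at 10⁻⁵ M.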

Test [7] deals with Ileum. Briefly: Relaxant activity in potassium depolarized guinea pig ileum longitudinal smooth muscle assessed as inhibition of calcium-induced contraction at 5x10'-7 M relative to control. The class given is functional, Cavia porcellus. Also noted: scale not given: the % may be the effect or the level left.
Test [8] is described as follows: Negative chronotropic activity in guinea pig right atrium assessed as decrease in atrial rate at 5x10'-6 M relative to control. Format: functional, Cavia porcellus, Cardiac atrium. Details: scale not given: the % may be the effect or the level left.
The test system of a further test is HEK293. As to the kind of experiment: Displacement of [3H]-PN200-110 from voltage-gated calcium channel subunit alpha Cav1.2a (unknown origin) expressed in HEK293 cells at 100 uM after 90 mins by liquid scintillation counting analysis relative to control. Format: cell-based. The following applies: Homo sapiens. On the technique in general: Displacement assays read how much labelled ligand stays bound in the presence of the test substance.

The species entered for test [9] is Cavia porcellus. Briefly: Displacement of [3H]-PN200-110 from L-type calcium channel in Hartley guinea pig ventricular membrane […] after 90 mins relative to control.
A short description of test [10]: Displacement of [3H]-PN200-110 from voltage-gated calcium channel subunit alpha Cav1.2a (unknown origin) expressed in HEK293 cells after 90 mins by liquid scintillation counting analysis. Format: cell-based, Homo sapiens. The essentials:
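Intact HEK-293 cells stably transfected with a rabbit Cav1.2a (α1c-a) plasmid are used. They are incubated with 0.5 nM (+)-[5-methyl-3H]PN200-110 plus competitor at 0.001−100 μM, from 10⁻² M DMSO stocks diluted in buffer. IC50 values are given as mean ± SEM.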

Test [11] concerns Aorta. Briefly: Relaxant activity in potassium depolarized guinea pig aortic strips assessed as inhibition of calcium-induced contraction at 10^-5 M relative to control. Format: functional, Cavia porcellus. Details: scale not given: the % may be the effect or the level left.
Test [12] is filed under the species Cavia porcellus. Briefly: Displacement of [3H]-PN200-110 from L-type calcium channel in Hartley guinea pig atrial membrane at 100 uM after 90 mins relative to control. Format: cell membranes. The following applies: Cardiac atrium.
Test [13] is described as follows: Negative inotropic activity in guinea pig left atrium assessed as decrease in developed tension at 10^-4 M relative to control. Format: functional, Cavia porcellus, Cardiac atrium. Also noted: scale not given: the % may be the effect or the level left.
Test [14] in a line: Displacement of [3H]-PN200-110 from L-type calcium channel dihydropyridine binding site in Wistar rat cortex homogenate after 60 mins by liquid scintillation spectometric analysis. The class given is tissue-based. Summed up:
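Competition binding on rat cortex homogenate with (+)-[5-methyl-3H]PN200-110. Compounds are dissolved in DMSO as 10⁻² M stocks and diluted in buffer. Six displacer concentrations are tested, each in triplicate. IC50 is obtained by −log probit analysis and Ki by the Prusoff method. Values are mean ± SEM of 3−5 separate experiments done in triplicate.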

Test [15] deals with Ileum. Briefly: Relaxant activity in potassium depolarized guinea pig ileum longitudinal smooth muscle assessed as inhibition of calcium-induced contraction at 10^-7 M relative to control. Format: functional, Cavia porcellus. Details: scale not given: the % may be the effect or the level left.
Test [16] is described as follows: Displacement of [3H]-PN200-110 from L-type calcium channel in Hartley guinea pig atrial membrane after 90 mins. Format: cell membranes, Cavia porcellus, Cardiac atrium. Summed up:
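Guinea pig atrial membranes are labelled at the 1,4-DHP site with (+)-[5-methyl-3H]PN200-110 at 0.5 nM. Competitor is added over 0.001−100 μM from 10⁻² M DMSO stocks diluted in buffer. Results are given as IC50 and Ki, mean ± SEM. Student's t-test is applied with P<0.001.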

The species entered for a further test is Rattus norvegicus. Briefly: Displacement of [3H]-PN200-110 from L-type calcium channel dihydropyridine binding site in Wistar rat cortex homogenate at 100 uM after 60 mins by liquid scintillation spectometric analysis relative to control. Format: tissue-based. The essentials: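 Binding on rat cortex homogenate using (+)-[5-methyl-3H]PN200-110. The read-out is percent of maximal radioligand displacement at 100 μM test compound. Compounds are made up as 10⁻² M DMSO stocks and diluted in buffer. Values are from 3−5 separate experiments done in triplicate.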

The nature of test [17]: Displacement of [3H]-PN200-110 from L-type calcium channel in Hartley guinea pig ventricular membrane […] after 90 mins. Details: species or system Cavia porcellus.
Test [18] is described as follows: Negative chronotropic activity in guinea pig right atrium assessed as decrease in atrial rate at 10^-7 M relative to control. The class given is functional, Cavia porcellus, Cardiac atrium. Also noted: scale not given: the % may be the effect or the level left. Summed up:
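Spontaneously beating isolated guinea pig right atrium. Compounds added cumulatively. The decrease in atrial rate is expressed as percent change from control. At each concentration, the difference from control was tested by Student's t-test, with significance at P<0.05. Data are given as mean SEM.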

The subject of test [19] is Aorta. As to the kind of experiment: Relaxant activity in potassium depolarized guinea pig aortic strips assessed as inhibition of calcium-induced contraction at 10^-6 M relative to control. Format: functional, Cavia porcellus. Also noted: scale not given: the % may be the effect or the level left. The essentials:
(§3)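 Guinea pig aortic strips and ileum longitudinal smooth muscle were depolarized with 80 mM K⁺. Calcium-induced contraction was measured with cumulative compound addition, and inhibition was expressed as percent change from control (n = 6−7). Differences from control at each concentration were tested by Student's t-test, P < 0.05, and data are mean SEM.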

Test [20] relates to Ileum. As to the kind of experiment: Relaxant activity in potassium depolarized guinea pig ileum longitudinal smooth muscle assessed as inhibition of calcium-induced contraction at 5x10'-9 M relative to control. Details: scale not given: the % may be the effect or the level left. Format: functional, Cavia porcellus. Summed up:
as §3

Test [21] is described as follows: Negative inotropic activity in guinea pig left atrium assessed as decrease in developed tension at 10^-5 M relative to control. Format: functional, Cavia porcellus, Cardiac atrium. Also noted: scale not given: the % may be the effect or the level left.
Test [22] is described as follows: Negative inotropic activity in guinea pig left atrium assessed as decrease in developed tension. The following applies: Cavia porcellus, Cardiac atrium. Format: functional, tissue-based. Summed up:
as §1

Test [23] is described as follows: Negative inotropic activity in guinea pig right atrium assessed as decrease in developed tension at 10^-5 M relative to control. Format: functional, Cavia porcellus, Cardiac atrium. Also noted: scale not given: the % may be the effect or the level left. Summed up:
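The read-out is decrease in developed tension of spontaneously beating isolated guinea pig right atrium at 10⁻⁵ M. It is expressed as percent change from control, n = 7−8.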

Test [24] is described as follows: Negative chronotropic activity in guinea pig right atrium assessed as decrease in atrial rate at 10^-4 M relative to control. The class given is functional, Cavia porcellus, Cardiac atrium. Details: scale not given: the % may be the effect or the level left. Summed up: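 The read-out is decrease in rate of spontaneously beating isolated guinea pig right atrium at 10⁻⁴ M. It is expressed as percent change from control, n = 7−8.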

Test [25] can be described thus: Negative inotropic activity in guinea pig right atrium assessed as decrease in developed tension. The class given is functional, tissue-based. The following applies: Cavia porcellus, Cardiac atrium.
Test [26] concerns Ileum. As to the kind of experiment: Relaxant activity in potassium depolarized guinea pig ileum longitudinal smooth muscle assessed as inhibition of calcium-induced contraction at 10^-5 M relative to control. The class given is functional, Cavia porcellus. Details: scale not given: the % may be the effect or the level left. Summed up:
as §2

The test system of test [27] is Aorta. Briefly: Relaxant activity in potassium depolarized guinea pig aortic strips assessed as inhibition of calcium-induced contraction at 5x10'-5 M relative to control. Also noted: scale not given: the % may be the effect or the level left. The class given is functional, Cavia porcellus.
Test [28] deals with Ileum. As to the kind of experiment: Relaxant activity in potassium depolarized guinea pig ileum longitudinal smooth muscle assessed as inhibition of calcium-induced contraction at 5x10'-5 M relative to control. Also noted: scale not given: the % may be the effect or the level left. The class given is functional, Cavia porcellus.

By IC50 is commonly meant the concentration at which inhibition is half-maximal. Broadly, the EC50 is the concentration at which the effect is half-maximal. `COC(=O)C1=C(C)NC(C)=C(C(=O)OC)C1c1c(-c2ccncc2)nc2sc(C)cn12`: in the test with Ileum [1], the IC50 was determined as 9690 nM. Further, the Activity is 97% in the test with Ileum [2], 93% in [3], 44% in [5] and 4% in the test with Aorta [6]. In test [4], the half-maximal effective concentration (EC50) came out at 7490 nM.

By Ki is commonly meant a measure of affinity in units of concentration, obtained from inhibition or displacement. For the compound `COC(=O)C1=C(C)NC(C)=C(C(=O)OC)C1c1c(-c2cccs2)nc2sccn12`, the Activity with Ileum [7] turned out to be 91%; in test [8], 85%; in the test with Aorta [11] it was 23%; in [13] it was 46%. Also, the values for the IC50 (in the test with Ileum [1]; in test [10]) were 110 nM and 2150 nM, respectively. Further, the %max was 50% in the test with HEK293, below 50% in the test filed under Cavia porcellus [9] and below 50% in the test listed under Cavia porcellus [12]. Also, the Ki in test [10] is 710 nM. Also, the EC50 in test [4] was found to be 1300 nM.

For the compound `COC(=O)C1=C(C)NC(C)=C(C(=O)OC)C1c1c(-c2ccsc2)nc2sccn12`, the IC50 is 2.3 nM in the test on Ileum [1]; 490 nM in test [10]; 1030 nM in test [14]; 240 nM in test [16]; 2050 nM in test [17]. The Activity in test [8] is on record as 87%; in the test on Ileum [15], 85%; in [13], 47%; in the test with Aorta [6] it was 11%. Moreover, the %max came out at 65% with HEK293, 70% in the test listed under Cavia porcellus [9], 53% in the test filed under Rattus norvegicus and 60% in the test listed under Cavia porcellus [12]. Moreover, the Ki came to 150 nM in [10], 740 nM in test [14], 52 nM in [16] and 740 nM in test [17]. In addition, the EC50 in [4] was determined as 1060 nM.

As to `COC(=O)C1=C(C)NC(C)=C(C(=O)OC)C1c1ccccc1[N+](=O)[O-]` [NIFEDIPINE], the Activity was 85% in test [18], 82% in the test with Aorta [19], 70% in the test with Ileum [20] and 97% in [21]. In addition, the %max came to 75% in the test on HEK293, 80% in the test listed under Cavia porcellus [9], 92% in the test listed under Rattus norvegicus and 72% in the test listed under Cavia porcellus [12]. The IC50 in test [10] was 86 nM; in [14], 6.1 nM; in test [16], 5.1 nM; in test [17] it was 5.7 nM. Moreover, the Ki worked out at 32 nM in [10], 1.9 nM in test [14], 1.5 nM in test [16] and 2 nM in test [17]. Also, the EC50 in test [4] stood at 39 nM; in [22] it was 260 nM.

In the case of `COC(=O)C1=C(C)NC(C)=C(C(=O)OC)C1c1c(-c2c(Cl)csc2Cl)nc2sc(C)cn12`, the Activity came out at 82% in test [23]; 22% in [24]; 87% in the test on Ileum [26]; 60% in test [21]; 31% with Aorta [6]. Also, the IC50 with Ileum [1] was found to be 3230 nM. For the same compound, the EC50 amounted to 730 nM in test [25] and 310 nM in test [22].

For the compound `COC(=O)C1=C(C)NC(C)=C(C(=O)OC)C1c1c(-c2cccnc2)nc2sc(C)cn12`, the IC50 in the test on Ileum [1] stood at 16000 nM; in test [14] it was 100 nM; in [16] it was 22 nM. In addition, the Activity worked out at 19% in the test with Aorta [27], 86% in [3], 83% with Ileum [28] and 18% in test [5]. Further, the %max in the test on HEK293 is below 50%; in the test listed under Cavia porcellus [9] it was below 50%; in the test filed under Rattus norvegicus, 70%; in the test listed under Cavia porcellus [12] it was 52%. The figures for the Ki in [14] and in test [16] were 59 nM and 4.8 nM, respectively. Moreover, the EC50 in test [4] turned out to be 12500 nM.
